A3G deaminase: inhibitors of human APOBEC3G DNA deaminase | recombinant A3G, ssDNA deamination FAM/TAMRA fluorescence | Q9HC16 | inhibition, % at 20 µM | 0.28% of 330,000 active | AID 493012;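 active means inhibition of at least 40% at 20 µM, with no more than 30% in the related APOBEC3A deaminase screen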;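 further: plate controls were DMSO wells with A3G for no effect and wells lacking A3G enzyme for full effect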
APJ agonist: agonists of human APJ apelin receptor; 0.11% of 330,000 active; CHO-K1 APJ PathHunter beta-arrestin, luminescence; 0% DMSO wells, 100% apelin; activation, % at 20 µM; P35414;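 active means activation more than six SD over the plate average, tested at 20 µM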;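 further: 0% = DMSO alone and 100% = apelin-13 at 10 nM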
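Test system – PathHunter CHO-K1 APJ (AGTRL-1) beta-arrestin reporter cells · Input – 1000 cells/well · Compound – single test compound dose, 20 µM final, 1% DMSO · Times – compound stimulation 90 min at 25 °C, detection 60 min · Technique – beta-gal luminescence · Read-out basis – APJ–arrestin association signal · Control set – negative DMSO alone, positive Apelin-13 at 10 nM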
CXCR6 inh: blocks human CXCR6 beta-arrestin recruitment | CHO-K1 PathHunter CXCR6 beta-arrestin, luminescence | inhibition, % at 20 µM | 0.36% of 360,000 active; in the data active means inhibition above about 34%, passing the limit was not always enough;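 further: antagonist mode with CXCL16 agonist at 10 nM final; 0% = 10 nM CXCL16 with DMSO and 100% = unstimulated wells without agonist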
APOBEC3A inh: human APOBEC3A DNA deaminase inhibition; P31941; recombinant A3A, FAM/TAMRA ssDNA deamination fluorescence; inhibition, % at 20 µM; 0.41% of 330,000 active; AID 493011;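 active means at least 40% inhibition at 20 µM here, with at most 30% in a related deaminase screen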;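 further: plate controls were A3A with DMSO for no effect and wells lacking A3A enzyme for full effect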
Target sequence (P31941 whole entry, looked up): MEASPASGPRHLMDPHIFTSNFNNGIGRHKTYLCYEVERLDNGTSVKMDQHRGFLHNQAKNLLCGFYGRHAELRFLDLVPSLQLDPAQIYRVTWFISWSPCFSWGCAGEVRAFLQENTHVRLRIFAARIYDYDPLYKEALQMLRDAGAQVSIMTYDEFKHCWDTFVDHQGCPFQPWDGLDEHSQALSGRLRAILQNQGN
APJ antag: antagonists of human APJ apelin receptor; CHO-K1 APJ beta-arrestin complementation, luminescence; inhibition, % at 20 µM; 0.32% of 330,000 active; AID 2521;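 active means inhibition above about 40% at 20 µM, limit read from the data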;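 further: cells challenged with 10 nM apelin-13 agonist together with compound; plate controls were apelin-13 plus DMSO wells for no effect and DMSO wells lacking apelin-13 for full effect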
CCR6 antag: antagonists of human CCR6 receptor; P51684; CHO-K1 CCR6 PathHunter beta-arrestin, luminescence, CCL20-stimulated; inhibition, % at 20 µM; 0.49% of 340,000 active;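 active means compounds whose inhibition of the agonist-driven luminescence signal at 20 µM reaches about 50%, limit read from the data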;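 further: cells stimulated with CCL20 at 14 nM final; plate controls were DMSO with CCL20 for no effect and DMSO without agonist for full effect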
Target sequence (P51684 whole entry, looked up): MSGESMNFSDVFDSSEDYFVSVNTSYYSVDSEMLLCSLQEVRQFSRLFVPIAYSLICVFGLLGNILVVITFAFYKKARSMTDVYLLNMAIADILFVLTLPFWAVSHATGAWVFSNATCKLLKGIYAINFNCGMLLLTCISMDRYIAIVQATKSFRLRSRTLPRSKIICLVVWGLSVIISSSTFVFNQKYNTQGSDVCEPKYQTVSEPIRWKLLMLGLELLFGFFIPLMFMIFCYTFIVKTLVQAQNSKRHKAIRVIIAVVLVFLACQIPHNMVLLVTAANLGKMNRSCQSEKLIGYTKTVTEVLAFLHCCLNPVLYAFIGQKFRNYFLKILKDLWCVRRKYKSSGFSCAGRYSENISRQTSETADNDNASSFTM
APOBEC3A confirm: confirmation of human APOBEC3A DNA deaminase inhibitors; shares compounds with APOBEC3A inh; recombinant A3A, ssDNA deaminase UDG fluorescence assay; inhibition, % at 20 µM; 63% of 1,400 active; AID 493151;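 active means inhibition reaching a set limit, 80% of the first screen's cutoff, at 20 µM in any replicate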;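 further: plate controls were DMSO wells with A3A for no effect and wells lacking A3A enzyme for full effect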
UDG A3A counter: inhibits UDG, flagging false APOBEC3A inhibitors; UDG counterscreen, FAM/TAMRA uracil oligo fluorescence; inhibition, % at 20 µM; 1,000 tested, under 10 active; shares compounds with APOBEC3A inh; call rule not given here
* hit, by the source's call; · = no result shown. In the library only some 1.4% were active in any assay of this set; here they are far more common.

SMILES	A3G deaminase	APJ agonist	CXCR6 inh	APOBEC3A inh	APJ antag	CCR6 antag	APOBEC3A confirm	UDG A3A counter
CCN1CCN(c2ccc(S(=O)(=O)N3CCCCC3)cc2NC(=O)COc2cc(C)ccc2Cl)CC1	15.1	-0.7	18.6	56.8*	-2.8	20.2	72.7*	3.4
CCOC(=O)c1c(NC(=O)CN(C)C)sc(C(=O)N(CC)CC)c1C	-3.7	2.7	-0.7	-3.4	-8.1	18.7	·	·
CCN1C(=NCc2cc(OC)c(OC)c(OC)c2)N[C@@H](c2ccccc2)C(C(=O)OC)=C1C	10.9	-3.6	4.0	44.5*	3.7	7.9	67.7*	0.1
COc1ccc(CCC(=O)Nc2cc(Cl)ccc2N2CCN(C)CC2)cc1	-4.0	-0.2	·	5.9	3.2	3.8	·	·
CN1CCN(S(=O)(=O)c2cccc(C(=O)Nc3cc(Cl)ccc3N3CCOCC3)c2)CC1	7.7	0.5	-0.8	51.5*	-9.0	11.3	31.3*	2.6
Cc1cccc(C)c1NC(=O)CSc1ncnc2nc[nH]c12	-4.0	-3.1	-8.1	3.3	-16.7	-18.1	·	·
CN1CCN(S(=O)(=O)c2cccc(C(=O)N3CCN(c4ccccc4F)CC3)c2)CC1	14.9	-1.2	-1.1	44.5*	-17.6	-2.2	44.6*	-2.9
CCN1CCN(c2ccc(NC(=O)c3ccc(Cl)c(N4CCCC4=O)c3)cc2)CC1	8.2	-4.3	0.9	65.6*	6.4	-6.6	25.5	·
CCOc1cc(/C=C\[N+](=O)[O-])ccc1OCC(=O)Nc1ccccc1C	1.6	13.5	26.7	8.8	28.9	·	·	·
CC(Oc1ccc(F)cc1)C(=O)Nc1cc(S(=O)(=O)N2CCCCC2)ccc1N1CCOCC1 (stereo unspecified)	4.0	-0.6	10.7	42.2*	3.0	12.1	2.6	·
CC(C)N(Cc1ccccc1)C(=O)COC(=O)c1ccc(S(=O)(=O)N2CCOCC2)cc1	-9.3	-1.1	2.4	-2.2	3.5	10.0	·	·
Cc1ccc(C(=O)COC(=O)c2cc(Cl)ccc2O)cc1[N+](=O)[O-]	-8.3	-16.9	16.8	-4.9	33.3	15.2	·	·
O=c1[nH]c(N/N=C/c2cc3c(cc2[N+](=O)[O-])OCO3)nc2ccccc12	16.1	-5.8	7.0	43.8*	18.4	0.3	70.8*	-4.1
CCN1CCN(c2ccc(S(=O)(=O)N3CCOCC3)cc2NC(=O)c2ccc(C(F)(F)F)cc2)CC1	4.5	2.6	-0.8	59.9*	3.5	6.8	27.4	·
Cc1cccc(C)c1NC(=O)C(C)Sc1n[nH]c(-c2ccncc2)n1 (stereo unspecified)	-8.3	1.4	1.9	82.0*	4.2	2.6	-10.4	1.3
O=C1ON=C(c2ccccc2[N+](=O)[O-])/C1=C/c1cccc([N+](=O)[O-])c1O	17.0	-4.2	-2.3	57.5*	12.6	10.3	82.5*	-0.8
CCN1CCN(c2ccccc2NC(=O)c2ccc(-n3cccn3)cc2)CC1	9.4	-3.0	-10.7	46.0*	-5.7	11.5	27.7	·
CCc1c(O)nc(SCc2ccccc2)n(C(C)CC)c1=O (stereo unspecified)	-5.1	-0.1	4.7	-2.0	-13.9	4.9	·	·
O=C(Nc1ccccc1N1CCN(c2ccc(F)cc2)CC1)c1ccccc1	-2.9	-2.4	0.3	0.1	13.2	11.6	·	·
Cc1c(N=C2C=C(Br)C(=O)C(Br)=C2)c(=O)n(-c2ccccc2)n1C	4.5	-1.1	-9.0	-0.5	-61.5	30.3	·	·
CCN1CCN(c2ccc(S(=O)(=O)N3CCCCC3)cc2NC(=O)c2ccc(C)c(C)c2)CC1	·	·	15.7	·	·	18.0	·	·
Cc1cccc(NC(=O)CSc2cccc3cccnc23)c1C	-2.9	-4.7	6.1	-3.5	27.7	15.7	·	·
N#Cc1ccccc1CN1C(=O)S/C(=C/c2cccn2-c2ccc(C(=O)O)cc2)C1=O	13.7	-6.8	5.2	43.9*	4.6	27.4	25.1*	-3.5
CCn1c(/C=C/c2cc[n+](C)cc2)nc2ccccc21	11.5	-0.5	4.4	52.6*	-0.6	-4.7	46.6*	·
CCOC(=O)c1csc(NC(=O)CSc2nnnn2-c2ccc(OC)cc2)n1	-1.4	-3.2	-3.9	-4.3	-3.4	4.2	·	·
SMILES	A3G deaminase	APJ agonist	CXCR6 inh	APOBEC3A inh	APJ antag	CCR6 antag	APOBEC3A confirm	UDG A3A counter
CC(=O)c1ccc(NC(=O)C[n+]2ccc(N(C)C)cc2)cc1	-2.9	-4.8	-0.9	-4.7	10.1	-2.9	·	·
CC(C)C(=O)N1CCN(c2ccc([N+](=O)[O-])cc2Cl)CC1	15.3	-4.2	-3.4	55.4*	-8.2	12.3	17.3*	-2.1
C(C#CCN1CCOCC1)#CCN1CCOCC1	·	·	0.0	·	·	1.0	·	·
O=C(NCCOc1ccccc1)c1ncn[nH]1	20.5	1.0	0.6	75.8*	-0.7	-2.7	52.4*	-2.7
C=CCN1/C(=C2/SC(=S)N(C)C2=O)Sc2ccccc21	22.7	1.8	·	95.7*	-7.9	·	64.2*	·
CCOC(=O)C1=C(C)Nc2sc(C(=O)c3ccc(F)cc3)c(N)c2C1c1ccc(C(=O)OC)cc1 (stereo unspecified)	-3.0	-4.2	2.2	75.7*	7.7	17.5	-10.3	-1.4
COc1cc(/C=N/NS(=O)(=O)c2ccc(C)c([N+](=O)[O-])c2)ccc1O	-13.2	1.3	10.5	9.2	23.7	5.5	·	·
Cc1ccc(S(=O)(=O)NCC2(c3ccccc3)CCOCC2)cc1	-5.6	-0.5	-6.0	1.3	5.0	12.3	·	·
CC1(C)CC(N2CCOCC2)=CC(=[N+]2CCOCC2)C1	24.6	-3.1	-4.8	66.2*	1.1	10.7	69.3*	0.6
COc1ccc(Cl)cc1NC(=O)c1cccc(-n2cnnn2)c1	-13.5	-4.2	0.9	48.0*	21.5	3.9	8.0	2.7
CCN1CCN(c2ccc(S(=O)(=O)N3CCOCC3)cc2NC(=O)c2cccc([N+](=O)[O-])c2)CC1	2.9	-1.9	4.2	1.3	-3.9	6.0	·	·
CN(C(=O)COC(=O)c1ccc2c(c1)OCO2)C1CCCCC1	-4.1	-0.4	1.7	-1.9	7.2	11.6	·	·
CCC(C)N(C(=O)CN1C(=O)NC2(CCc3ccccc32)C1=O)C1CCS(=O)(=O)C1 (stereo unspecified)	0.4	-3.4	-3.3	-0.4	-10.7	-2.4	·	·
CCCCNC(=O)[C@H]1C[C@H]1[C@@H](O)[C@H](CO)NC(=O)[C@H](COCc1ccccc1)NC(=O)OC(C)(C)C	-1.7	4.6	0.6	-1.3	1.6	6.5	·	·
COc1ccc(NC2CCCN(C(=O)C3(C)CCCCC3)C2)cc1 (stereo unspecified)	-5.3	-2.4	-8.6	-2.6	8.6	22.1	·	·
CC1C[N+](=C2C=C(N3CCOCC3)CC(C)(C)C2)CC(C)O1 (stereo unspecified)	18.2	-4.8	0.9	56.9*	2.0	-1.4	65.5*	0.7
CCN1CCN(c2ccc(S(=O)(=O)N3CCOCC3)cc2NC(=O)/C=C/c2ccc([N+](=O)[O-])cc2)CC1	1.2	13.4	-9.2	43.3*	-36.8	13.1	48.3*	-3.6
CCOC(=O)Cc1ccc(Nc2nc(NCc3cccs3)nc3ccsc23)cc1	·	·	4.3	·	·	·	·	·
O=C(Nc1ccc2c(c1)CCC2)c1ncoc1-c1ccccc1F	4.3	-0.9	1.4	-1.0	-9.1	-2.6	·	·
CC1CCCCC1NC(=O)CCS(=O)(=O)c1cc2c(cc1Cl)NC(=O)CO2 (stereo unspecified)	-1.9	9.8	-2.1	1.1	0.5	14.1	·	·
